Measured values as given in the M2OR odorant receptor database.
Residue numbers refer to the chain shown, from its start.

Experiments:
Conditions in all cases: stereoisomer not certain
OR2W1 [1] = system: T1, OR2W1
T1 sequence (whole entry): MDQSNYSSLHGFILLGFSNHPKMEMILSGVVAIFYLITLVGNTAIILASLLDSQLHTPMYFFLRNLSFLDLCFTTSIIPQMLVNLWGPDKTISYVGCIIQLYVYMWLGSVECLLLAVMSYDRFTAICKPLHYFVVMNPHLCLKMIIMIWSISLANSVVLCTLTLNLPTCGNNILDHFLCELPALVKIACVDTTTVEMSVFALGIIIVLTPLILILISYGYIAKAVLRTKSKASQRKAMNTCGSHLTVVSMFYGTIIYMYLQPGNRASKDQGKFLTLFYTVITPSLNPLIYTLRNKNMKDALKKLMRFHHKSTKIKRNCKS
How it was run: (§1)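 Values were gathered from published papers (main text and supplementary material), with extra details requested from the original authors when needed, and checked for typos and inconsistencies. Each receptor–molecule pair is called responsive (active) if the original authors judged the measured signal statistically different from baseline, and non-responsive (inactive) otherwise. Assay methods varied by source, often transient mammalian cell-line luciferase assays. Recorded details include cell line, G-protein, co-transfected protein and tags.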

OR2W1 [2] = system: T2, OR2W1; remark: listed apart in the source
T2 sequence (whole entry): T1 sequence (whole entry) with M81V, N296D
How it was run: as §1

OR2W1 (Homo sapiens) = target: T3, OR2W1 (Homo sapiens) (UniProt Q9Y3N9)
T3 sequence (whole entry): T1 sequence (whole entry) with N296D
How it was run: as §1

Structure (SMILES) | odorant receptor agonist call (OR2W1 [1]) | odorant receptor agonist call (OR2W1 [2]) | odorant receptor agonist call (OR2W1 (Homo sapiens))
CCCC(S)CCOC(C)=O (stereo not drawn) | active | active | –
CCCCCC(=O)C(C)C(C)=O (stereo not drawn) | active | active | –
CCCCCO | – | – | inactive
C=C(C)c1ccc(C)cc1 | active | active | active
CCCCC(=O)OCC | active | active | active
Cc1occc(=O)c1O | – | – | inactive
O=C1CCOc2ccccc21 | – | – | active
CCCCC1CCC(=O)O1 (stereo not drawn) | active | active | active
CC(=O)C(C)C(C)=O | – | – | inactive
CCCCCCCCCS | – | – | active
CCCCC(=O)O | – | – | inactive
CCC(=O)O | – | – | inactive
CC(=O)CC(=O)CC(C)C | – | – | active
CCCCCCCC(=O)[O-].[H+] | active | inactive | active
CCCCC(=O)C(C)=O | – | – | inactive
C=Cc1ccc(O)cc1 | active | active | active
CC(C)=CCCC(C)CCO (stereo not drawn) | – | – | active
CCOC(=O)CCC(C)C | – | – | active
C=CCOC(=O)CCCCCC | – | – | inactive
COc1cccc(OC)c1O | – | – | inactive

Structure (SMILES) | odorant receptor agonist call (OR2W1 [1]) | odorant receptor agonist call (OR2W1 [2]) | odorant receptor agonist call (OR2W1 (Homo sapiens))
CCCCCCCC1CCCC(=O)O1 (stereo not drawn) | – | – | inactive
OCc1ccccc1 | – | – | inactive
CCCC(O)CC(=O)OCC (stereo not drawn) | – | – | inactive
CC(C)CCO | – | – | inactive
CCC(C)c1nccnc1OC (stereo not drawn) | – | – | inactive
CCCCCC1CCC(=O)O1 (stereo not drawn) | active | active | active
O=C(c1ccccc1)c1ccccc1 | – | – | active
C=Cc1ccc(OCCCCOc2ccc(C=C)cc2)cc1 | – | – | inactive
COC(=O)C(C)C | – | – | inactive
CCCCCCOC(C)=O | active | active | active
CCCCCCC(=O)[O-].[H+] | – | – | inactive
C=CC(=C)CCC=C(C)C | active | active | active
CC1=CCC(C(C)C)C=C1 (stereo not drawn) | active | inactive | active
CCCCCOC(=O)CCCCC | – | – | inactive
CC(=O)c1ccccc1N | – | – | inactive
CCCC(=O)C(C)CC (stereo not drawn) | – | – | inactive
OCCc1ccccc1 | active | inactive | active
CCCCCCCC1CCC(=O)O1 (stereo not drawn) | active | active | active
CC(=O)c1ccc(C)cc1 | active | active | active
CCCCCCCC(C)=O | active | active | active

Structure (SMILES) | odorant receptor agonist call (OR2W1 [1]) | odorant receptor agonist call (OR2W1 [2]) | odorant receptor agonist call (OR2W1 (Homo sapiens))
CCCCC=CC=O | active | inactive | active
CCOC(=O)CCSC | active | active | active
CCCCC1OC(=O)CC1C (stereo not drawn) | active | active | active
CCCCCC(C)O (stereo not drawn) | active | active | active
CCOC(=O)c1ccccc1 | active | active | active
COC(=O)C=Cc1ccccc1 | active | active | active
CCCSSSC | active | active | active
CCC(C)CO (stereo not drawn) | active | active | active
c1coc(CSSCc2ccco2)c1 | active | active | active
CCOC(=O)C1CCCCC1 | active | inactive | active
CCCCCC=CC=O | active | inactive | active
CCCCCCCC(=O)OCC | active | inactive | active
CCCCCCO | active | inactive | active
CCC=CCCOC(C)=O | active | active | active
CCCCCc1ccccn1 | active | active | active
C=C(C)C1CC=C(C)CC1 (stereo not drawn) | active | active | active
CCCCCC(=O)OCC | active | active | active
CC(=O)OCCC(C)C | active | active | active
CSCc1ccco1 | active | active | active
C=CC(O)CCCCC (stereo not drawn) | active | active | active
